Measurements from different studies.
Protocols differ between the studies behind these lines.
Matrix: PAMPA

| SMILES | setting | Papp [×10⁻⁶ cm/s] |
| --- | --- | --- |
| CCCCCOC(=O)c1ccc(O)cc1 | 5 µM, pH 7.4 | 4.28 |
| C=C(CC(=O)OCOC(=O)C(C)(C)C)C(=O)OC | 10 µM, 4 h, pH 7.4 | > 10 |
| Cc1c(S(=O)(=O)N2CCC(C)CC2)cc(C(=O)NCc2cccnc2N2CCCC2)n1C | – | 32.8 |
| CCCCCCCOC(=O)c1ccc(O)cc1 | 5 µM, pH 7.4 | 1.9 |
| Cc1[nH]c(C)c(S(=O)(=O)Nc2ccc(C(F)(F)F)c(Cl)c2Cl)c1C(=O)N1CCC(F)(F)C1 | – | 0.18 |
| C=C(CC(=O)OCc1oc(=O)oc1C)C(=O)OCc1oc(=O)oc1C | 10 µM, 4 h | ~15 |
| CCCOC(=O)c1ccc(O)cc1 | 5 µM, pH 7.4 | 7.04 |
| Cc1c(S(=O)(=O)N2CCn3nccc3C2)cc(C(=O)NCc2c(F)ccc3cnn(C)c23)n1C | – | 25 |
| C=C(CC(=O)OCOC(=O)C(C)(C)C)C(=O)OCOC(=O)C(C)(C)C | 10 µM, 4 h, pH 7.4 | > 10 |
| O=C(O)c1cc(/N=N/c2ccc(S(=O)(=O)Nc3ccccn3)cc2)ccc1O | 4 h | 0.077 |
| CCOC(=O)c1ccc(O)cc1 | 5 µM, pH 7.4 | 4.72 |
| C=C(CC(=O)OC)C(=O)OCOC(=O)C(C)(C)C | 10 µM, 4 h, pH 7.4 | > 10 |
| Cc1c(S(=O)(=O)N2CCn3cccc3C2)cc(C(=O)NCc2cccnc2N2CCCC2)n1C | – | 27.6 |
| CCCCOC(=O)c1ccc(O)cc1 | 5 µM, pH 7.4 | 5.68 |
| COc1ccccc1CNC(=O)c1cc(S(=O)(=O)N2CCn3nccc3C2)c(C)n1C | – | 22.9 |
| C=C(CC(=O)OCc1oc(=O)oc1C)C(=O)OC | 10 µM, 4 h | ~15 |
